Source: ChEMBL document CHEMBL3865794, “Novel securinine derivatives as topoisomerase I based antitumor agents” (Eur J Med Chem, 2016)

Legend:
[1] = target: T1, DNA topoisomerase 1 (Homo sapiens) (UniProt P11387); assay: Inhibition of DNA topoisomerase 1 (unknown origin) assessed as reduction in relaxation of supercoiled pBR322 plasmid DNA at 100 uM incubated for 30 mins by agarose gel electrophoresis relative to control
T1 sequence (whole entry): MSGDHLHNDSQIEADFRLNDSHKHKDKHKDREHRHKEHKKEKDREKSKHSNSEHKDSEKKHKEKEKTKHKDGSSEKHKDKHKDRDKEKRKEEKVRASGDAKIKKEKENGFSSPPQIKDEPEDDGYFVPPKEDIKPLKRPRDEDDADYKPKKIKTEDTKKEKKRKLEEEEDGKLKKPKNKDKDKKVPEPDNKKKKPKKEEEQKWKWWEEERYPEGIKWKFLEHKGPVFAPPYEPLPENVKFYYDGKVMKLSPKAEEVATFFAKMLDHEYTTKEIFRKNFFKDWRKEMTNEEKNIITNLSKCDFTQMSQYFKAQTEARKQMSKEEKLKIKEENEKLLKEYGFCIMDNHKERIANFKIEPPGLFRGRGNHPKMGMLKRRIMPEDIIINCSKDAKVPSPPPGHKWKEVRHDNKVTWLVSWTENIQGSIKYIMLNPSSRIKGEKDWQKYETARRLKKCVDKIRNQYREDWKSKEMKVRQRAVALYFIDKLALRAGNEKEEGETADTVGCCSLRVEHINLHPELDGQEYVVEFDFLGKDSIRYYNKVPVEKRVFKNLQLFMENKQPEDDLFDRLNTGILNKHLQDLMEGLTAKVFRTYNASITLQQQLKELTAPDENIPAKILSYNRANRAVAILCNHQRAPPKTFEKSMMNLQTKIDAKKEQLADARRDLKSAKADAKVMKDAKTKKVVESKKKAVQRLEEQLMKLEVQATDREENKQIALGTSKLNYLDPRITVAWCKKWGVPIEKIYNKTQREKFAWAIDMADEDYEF
Procedure, shortened: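 Supercoiled pBR322 DNA incubated with Topo I in the presence or absence of compound for 30 min at 37 °C. Reaction stopped with dye solution of bromophenol blue, xylene cyanol and glycerol. Products run on 1% agarose in 1× TAE for 40 min, then EB-stained and UV-imaged. Inhibition rate derived from gel gray-scale analysis relative to control. Camptothecin served as positive control.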

[2] = Growth inhibition of human A549 cells after 72 hrs by MTT assay; format: functional, cell-based
Procedure, shortened: (§1)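 Cells seeded at 5 × 10³ per well and incubated overnight in medium with 10% FBS. Medium then replaced with fresh medium containing compound at […] for 72 h. MTT (5 mg/mL stock, 20 µL per well) added for 4 h at 37 °C, formazan dissolved in DMSO, absorbance read at 570 nm. Each dose run in parallel triplicate. IC50 taken from mean absorbance versus concentration curves.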

[3] = Growth inhibition of human HeLa cells after 72 hrs by MTT assay; format: functional, cell-based; procedure, shortened: as §1
[4] = Growth inhibition of human HepG2 cells after 72 hrs by MTT assay; format: functional, cell-based; procedure, shortened: as §1
[5] = Growth inhibition of human SH-SY5Y cells after 72 hrs by MTT assay; format: functional, cell-based; procedure, shortened: as §1

Row | Compound | inhibition [1] [%] | IC50 ([2]; Homo sapiens, A549, 72 h) [µM] | IC50 ([3]; Homo sapiens, HeLa, 72 h) [µM] | IC50 ([4]; Homo sapiens, HepG2, 72 h) [µM] | IC50 ([5]; Homo sapiens, SH-SY5Y, 72 h) [µM] | IC50 ([2]; a549) [µM] | IC50 ([3]; hela) [µM] | IC50 ([5]; sh-sy5y) [µM] | IC50 ([4]; hepg2) [µM]
1 | O=C1O[C@@]23C[C@@H](C=CC2=C1C(O)c1ccc(O)cc1)N1CCCC[C@@H]13 (some centres not stated) | 31.8 | 6.99 | 18.9 | 17.1 | 23 |  |  |  | 
2 | O=C1O[C@@]23C[C@@H](C=CC2=C1C(O)c1ccc(Cl)cc1)N1CCCC[C@@H]13 (stereo in doubt; 4a-3-b) |  |  |  |  |  | 6.2 | 12.5 | 19.9 | 
3 | O=C1O[C@@]23C[C@@H](C=CC2=C1C(O)c1ccc(F)cc1)N1CCCC[C@@H]13 (stereo in doubt; 4a-2-a) |  |  |  |  |  | 4.95 | 12.8 | 19.1 | 10
4 | O=C1O[C@@]23C[C@@H](C=CC2=C1C(O)c1ccc(Br)cc1)N1CCCC[C@@H]13 (stereo in doubt; 4a-4) [listing 1 of 2 here] | 47.1 |  |  |  |  |  |  |  | 
5 | N#Cc1ccccc1C(O)C1=C2C=C[C@@H]3C[C@@]2(OC1=O)[C@H]1CCCCN31 (some centres not stated) | 38.4 | 7.01 | 14.9 | 11.1 | 21.9 |  |  |  | 
6 | O=C1O[C@@]23C[C@@H](C=CC2=C1C(O)c1ccc(Br)cc1)N1CCCC[C@@H]13 (stereo in doubt; 4a-4) [listing 2 of 2 here] |  | 6.32 | 12.8 | 14.1 | 22.3 |  |  |  | 
7 | Cc1ccc(C(O)C2=C3C=C[C@@H]4C[C@@]3(OC2=O)[C@H]2CCCCN42)cc1 (some centres not stated) | 27.1 | 8.81 | 9.07 | 7.09 | 15.1 |  |  |  | 
8 | O=C1O[C@@]23C[C@@H](C=CC2=C1C(O)c1ccc(Cl)cc1)N1CCCC[C@@H]13 (stereo in doubt; 4a-3) [listing 1 of 2 here] | 48.9 |  |  |  |  |  |  |  | 
9 | O=C1O[C@@]23C[C@@H](C=CC2=C1C(O)c1ccc(C(F)(F)F)cc1)N1CCCC[C@@H]13 (stereo in doubt; 4a-6) | 53.6 |  |  |  |  |  |  |  | 
10 | O=C1O[C@@]23C[C@@H](C=CC2=C1C(O)c1ccc(F)cc1)N1CCCC[C@@H]13 (stereo in doubt; 4a-2) [listing 1 of 2 here] | 49.8 |  |  |  |  |  |  |  | 
11 | O=C1O[C@@]23C[C@@H](C=CC2=C1C(O)c1ccc(F)cc1)N1CCCC[C@@H]13 (stereo in doubt; 4a-2-b) |  |  |  |  |  | 5.09 | 12.7 | 19 | 10.1
12 | N#Cc1ccc(C(O)C2=C3C=C[C@@H]4C[C@@]3(OC2=O)[C@H]2CCCCN42)cc1 (stereo in doubt; 4a-5-a) |  |  |  |  |  | 6.2 | 13.1 | 18.9 | 14.1
13 | O=C1O[C@@]23C[C@@H](C=CC2=C1C(O)c1cccc(Cl)c1)N1CCCC[C@@H]13 (some centres not stated) | 35.3 | 11.1 | 15.6 | 17.8 | 27.8 |  |  |  | 
14 | O=C1O[C@@]23C[C@@H](C=CC2=C1C(O)c1ccccc1Br)N1CCCC[C@@H]13 (some centres not stated) | 39.2 | 7.11 | 12.7 | 12.6 | 23.1 |  |  |  | 
15 | O=C1O[C@@]23C[C@@H](C=CC2=C1C(O)c1ccccc1[N+](=O)[O-])N1CCCC[C@@H]13 (some centres not stated) | 40.6 | 3.91 | 8.11 | 6.78 | 8.69 |  |  |  | 
16 | O=C1O[C@@]23C[C@@H](C=CC2=C1C(O)c1ccc(F)cc1)N1CCCC[C@@H]13 (stereo in doubt; 4a-2) [listing 2 of 2 here] |  | 5.01 | 12.8 | 10.1 | 19.8 |  |  |  | 

Row | Compound | inhibition [1] [%] | IC50 ([2]; Homo sapiens, A549, 72 h) [µM] | IC50 ([3]; Homo sapiens, HeLa, 72 h) [µM] | IC50 ([4]; Homo sapiens, HepG2, 72 h) [µM] | IC50 ([5]; Homo sapiens, SH-SY5Y, 72 h) [µM] | IC50 ([2]; a549) [µM] | IC50 ([3]; hela) [µM] | IC50 ([5]; sh-sy5y) [µM] | IC50 ([4]; hepg2) [µM]
17 | CSc1ccc(C(O)C2=C3C=C[C@@H]4C[C@@]3(OC2=O)[C@H]2CCCCN42)cc1 (some centres not stated) | 30.9 | 9.05 | 17.8 | 16.7 | 21 |  |  |  | 
18 | O=C1O[C@@]23C[C@@H](C=CC2=C1C(O)c1ccccc1F)N1CCCC[C@@H]13 (some centres not stated) | 42.3 | 6.89 | 13 | 10.1 | 22 |  |  |  | 
19 | O=C1O[C@@]23C[C@@H](C=CC2=C1C(O)c1cccc(F)c1)N1CCCC[C@@H]13 (some centres not stated) | 34.9 | 8.01 | 16.8 | 16.1 | 27.1 |  |  |  | 
20 | O=C1O[C@@]23C[C@@H](C=CC2=C1C(O)c1ccc(Br)cc1)N1CCCC[C@@H]13 (stereo in doubt; 4a-4-a) |  |  |  |  |  | 6.24 | 12.8 | 22.4 | 
21 | O=C1O[C@@]23C[C@@H](C=CC2=C1C(O)c1ccc(F)cc1F)N1CCCC[C@@H]13 (some centres not stated) | 37.4 | 5.18 | 14.9 | 13.6 | 22.1 |  |  |  | 
22 | N#Cc1ccc(C(O)C2=C3C=C[C@@H]4C[C@@]3(OC2=O)[C@H]2CCCCN42)cc1 (stereo in doubt; 4a-5-b) |  |  |  |  |  |  | 12.1 | 18.9 | 14.1
23 | COc1ccc(C(O)C2=C3C=C[C@@H]4C[C@@]3(OC2=O)[C@H]2CCCCN42)cc1 (some centres not stated) | 31.6 | 10 | 10 | 17.8 | 22.5 |  |  |  | 
24 | O=C1O[C@@]23C[C@@H](C=CC2=C1C(O)c1ccc(Cl)cc1)N1CCCC[C@@H]13 (stereo in doubt; 4a-3-a) |  |  |  |  |  | 6.18 | 12.5 | 20.1 | 13.1
25 | O=C1O[C@@]23C[C@@H](C=CC2=C1C(O)c1ccc(C(F)(F)F)cc1)N1CCCC[C@@H]13 (stereo in doubt; 4a-6-a) |  |  |  |  |  | 2.78 | 8.8 | 8.27 | 2.23
26 | O=C1O[C@@]23C[C@@H](C=CC2=C1C(O)c1ccccc1Cl)N1CCCC[C@@H]13 (some centres not stated) | 42.4 | 7.01 | 10.4 | 9.16 | 19.9 |  |  |  | 
27 | O=C1O[C@@]23C[C@@H](C=CC2=C1C(O)c1ccc(C(F)(F)F)cc1)N1CCCC[C@@H]13 (stereo in doubt; 4a-6-b) |  |  |  |  |  | 3.01 | 9.08 | 8.62 | 2.57
28 | O=C1O[C@@]23C[C@@H](C=CC2=C1C(O)c1ccc(Br)cc1)N1CCCC[C@@H]13 (stereo in doubt; 4a-4-b) |  |  |  |  |  | 6.3 |  | 22.3 | 14.1
29 | N#Cc1ccc(C(O)C2=C3C=C[C@@H]4C[C@@]3(OC2=O)[C@H]2CCCCN42)cc1 (stereo in doubt; 4a-5) [listing 1 of 2 here] | 45.7 |  |  |  |  |  |  |  | 
30 | O=C1O[C@@]23C[C@@H](C=CC2=C1C(O)c1ccc(Cl)cc1)N1CCCC[C@@H]13 (stereo in doubt; 4a-3) [listing 2 of 2 here] |  | 6.21 | 13 | 13 | 20 |  |  |  | 
31 | N#Cc1ccc(C(O)C2=C3C=C[C@@H]4C[C@@]3(OC2=O)[C@H]2CCCCN42)cc1 (stereo in doubt; 4a-5) [listing 2 of 2 here] |  | 6.22 | 13 | 14.2 | 18.9 |  |  |  | 
